# pIC50: −log10 of the molar value. The source made the active and inactive calls. The calls are words filed in the database; no cut-off is given here.
# How the values were obtained:
# [1] = Inhibition of Hh signaling pathway in mouse NIH3T3 cells incubated for 48 hrs by Gli luciferase reporter assay; type: cell-based; conditions: NIH3T3, 48 h
# Method in brief: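 Reporter cells were seeded in 96-well plates, incubated overnight, then treated for 48 h. Lysate luciferase activity was measured with a dual-luciferase system, and firefly signal was normalised to Renilla.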
# [2] = test system: PANC-1; experiment: Antiproliferative activity against human PANC-1 cells assessed as inhibition of cell viability incubated for 48 hrs by MTT assay; type: functional, cell-based; conditions: PANC-1, 48 h
# Method in brief: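 Cells in log phase were seeded at 8,000-10,000/well and allowed to adhere overnight at 37 °C, 5% CO2. Compound from DMSO stock, diluted in medium, was applied for 48 h; controls got drug-free medium, blanks held medium only. MTT (5 mg/mL stock) 4 h, formazan dissolved in DMSO, A490 read. Viability was blank-corrected against untreated cells; IC50 came from a fitted curve; three separate experiments.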
# [3] = test system: PANC-1; experiment: Inhibition of Hh signaling pathway in human PANC-1 cells assessed as reduction in Gli1 level incubated for 48 hrs by Western blot analysis; type: cell-based; conditions: dose 2.5-10 µM
# Method in brief: (§1)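 Cells were treated in 6-well plates for 48 h, lysed by sonication in RIPA with PMSF, and quantified by BCA. 20-30 μg protein was run on 6-12% gradient SDS-PAGE and transferred to PVDF. Membranes were blocked 2 h at room temperature, probed with anti-Gli1 overnight at 4 °C and secondary 1.5 h at room temperature, then developed by ECL. Densitometry was normalised to β-actin; three separate experiments.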
# [4] = test system: BXPC-3; experiment: Inhibition of Hh signaling pathway in human BXPC-3 cells assessed as reduction in Gli1 level incubated for 48 hrs by Western blot analysis; type: cell-based; conditions: dose 2.5-10 µM; method in brief: as §1
# [5] = test system: PANC-1; experiment: Inhibition of Hh signaling pathway in human PANC-1 cells assessed as reduction in Ptch1 mRNA level incubated for 48 hrs by qRT-PCR analysis; type: cell-based
# Method in brief: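 Total RNA was extracted by column kit after 48 h treatment and checked spectrophotometrically. Gli1 and Ptch1 transcripts were quantified by real-time RT-qPCR with GAPDH as internal control. Results are fold change relative to the untreated group; three separate experiments.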
# [6] = test system: PANC-1; experiment: Inhibition of cell migration in human PANC-1 cells incubated for 24 hrs by wound healing assay; type: functional, cell-based; conditions: dose 2.5-10 µM
# Method in brief: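 Monolayers at 80-90% confluence were scratched with a cross and washed three times with PBS. Eight fields were imaged at 0 h. Cells were then incubated with compound in medium containing 2% FBS, and the same fields were re-imaged at 24 h (100×). Closure % = (area 0 h − area 24 h)/area 0 h × 100; n = 3.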
# [7] = test system: PANC-1; experiment: Induction of apoptosis in human PANC-1 cells assessed as late apoptotic cells at 10 uM incubated for 48 hrs by Annexin V-FITC/PI staining based flow cytometry (reference value: 2.74 %); type: functional
# [8] = test system: BXPC-3; experiment: Induction of apoptosis in human BXPC-3 cells assessed as late apoptotic cells at 2.5 uM incubated for 48 hrs by Annexin V-FITC/PI staining based flow cytometry (reference value: 6.72 %); type: functional
# [9] = test system: BXPC-3; experiment: Induction of apoptosis in human BXPC-3 cells assessed as necrotic cells at 2.5 uM incubated for 48 hrs by Annexin V-FITC/PI staining based flow cytometry (reference value: 0.71 %); type: functional
# [10] = test system: BXPC-3; experiment: Induction of apoptosis in human BXPC-3 cells assessed as viable cells at 5 uM incubated for 48 hrs by Annexin V-FITC/PI staining based flow cytometry (reference value: 91.5 %); type: functional; conditions: read-out: Activity
# [11] = test system: BXPC-3; experiment: Induction of apoptosis in human BXPC-3 cells assessed as early apoptotic cells at 8 uM incubated for 48 hrs by Annexin V-FITC/PI staining based flow cytometry (reference value: 1.11 %); type: functional
# [12] = test system: PANC-1; experiment: Induction of cell cycle arrest in human PANC-1 cells assessed as accumulation at G2 phase at 2.5 uM incubated for 48 hrs by PI/RNase staining based flow cytometry (reference value: 5.83 %); type: functional
# [13] = test system: PANC-1; experiment: Induction of cell cycle arrest in human PANC-1 cells assessed as accumulation at G2 phase at 10 uM incubated for 48 hrs by PI/RNase staining based flow cytometry (reference value: 5.83 %); type: functional
# [14] = test system: BXPC-3; experiment: Induction of cell cycle arrest in human BXPC-3 cells assessed as accumulation at S phase at 2.5 uM incubated for 48 hrs by PI/RNase staining based flow cytometry (reference value: 8.18 %); type: functional
# [15] = test system: BXPC-3; experiment: Induction of cell cycle arrest in human BXPC-3 cells assessed as accumulation at G2 phase at 2.5 uM incubated for 48 hrs by PI/RNase staining based flow cytometry (reference value: 8.15 %); type: functional
# [16] = test system: BXPC-3; experiment: Induction of cell cycle arrest in human BXPC-3 cells assessed as accumulation at G1 phase at 5 uM incubated for 48 hrs by PI/RNase staining based flow cytometry (reference value: 84.2 %); type: functional
# [17] = test system: BXPC-3; experiment: Induction of cell cycle arrest in human BXPC-3 cells assessed as accumulation at S phase at 10 uM incubated for 48 hrs by PI/RNase staining based flow cytometry (reference value: 8.18 %); type: functional
# [18] = test system: BXPC-3; experiment: Induction of cell cycle arrest in human BXPC-3 cells assessed as accumulation at G2 phase at 10 uM incubated for 48 hrs by PI/RNase staining based flow cytometry (reference value: 8.15 %); type: functional
# [19] = test system: Mus musculus; experiment: In vivo inhibition of Gli1 in human BxPC-3 cells xenografted in BALB/c nude mouse at 5 to 15 mg/kg, ip qd for 21 days by IHC analysis; conditions: dose 5-15 mg/kg, time 21.0 day
# [20] = test system: BxPC-3; experiment: Antitumor activity aginst human BxPC-3 cells xenografted in BALB/c nude mouse assessed as decrease in tumor weight at 15 mg/kg, ip qd for 21 days; conditions: time 21.0 day
# [21] = Toxicity in BALB/c nude mouse xenografted with human BxPC-3 cells assessed as cellular edema in liver at 5 to 15 mg/kg, ip qd for 21 days by H and E staining based analysis; conditions: in vivo, 504 h
# [22] = Toxicity in BALB/c nude mouse xenografted with human BxPC-3 cells assessed as tissue fibrosis in spleen at 5 to 15 mg/kg, ip qd for 21 days by H and E staining based analysis; conditions: in vivo, 504 h
# [23] = Toxicity in BALB/c nude mouse xenografted with human BxPC-3 cells assessed as tissue fibrosis in kidneys at 5 to 15 mg/kg, ip qd for 21 days by H and E staining based analysis; conditions: in vivo, 504 h
# [24] = Toxicity in BALB/c nude mouse xenografted with human BxPC-3 cells assessed as inflammatory infiltration in heart at 5 to 15 mg/kg, ip qd for 21 days by H and E staining based analysis; conditions: in vivo, 504 h
# [25] = Toxicity in BALB/c nude mouse xenografted with human BxPC-3 cells assessed as inflammatory infiltration in liver at 5 to 15 mg/kg, ip qd for 21 days by H and E staining based analysis; conditions: in vivo, 504 h
structure (smiles),measurement,setting,value
CN(C)Cc1ccc(NC(=O)c2ccc(Nc3nccc(-c4cccnc4)n3)cc2)cc1,pIC50,[1],8.57
same,pIC50,[2],5.38
same,inhibition,[3],Dose-dependent-effect
same,inhibition,[4],Dose-dependent-effect
same,inhibition,[5],Dose-dependent-effect
same,inhibition,[6],Dose-dependent-effect
same,Activity,[7],22.3%
same,Activity,[8],8.06%
same,Activity,[9],1.37%
same,viability at 5 µM,[10],85.5%
same,Activity,[11],2.65%
same,Activity,[12],7.2%
same,Activity,[13],12.2%
same,Activity,[14],11.1%
same,Activity,[15],11.3%
same,Activity,[16],83.9%
same,Activity,[17],3.11%
same,Activity,[18],2.98%
same,inhibition,[19],Active
same,Activity,[20],Active
same,Activity,[21],Non-toxic
same,Activity,[22],Non-toxic
same,Activity,[23],Non-toxic
same,Activity,[24],Non-toxic
same,Activity,[25],Non-toxic
